Data: ChEMBL document CHEMBL1154690, “Identification of novel, selective, and stable inhibitors of class II histone deacetylases. Validation studies of the inhibition of the enzymatic activity of HDAC4 by small molecules as a novel approach for cancer therapy” (J Med Chem, 2009)
pEC50, pIC50: −log10 of the molar value.

Biological target: T1, Histone deacetylase 1 (Homo sapiens, UniProt Q13547)
Assay: Inhibition of HDAC1
Details: not given

T1 sequence (Q13547 whole entry): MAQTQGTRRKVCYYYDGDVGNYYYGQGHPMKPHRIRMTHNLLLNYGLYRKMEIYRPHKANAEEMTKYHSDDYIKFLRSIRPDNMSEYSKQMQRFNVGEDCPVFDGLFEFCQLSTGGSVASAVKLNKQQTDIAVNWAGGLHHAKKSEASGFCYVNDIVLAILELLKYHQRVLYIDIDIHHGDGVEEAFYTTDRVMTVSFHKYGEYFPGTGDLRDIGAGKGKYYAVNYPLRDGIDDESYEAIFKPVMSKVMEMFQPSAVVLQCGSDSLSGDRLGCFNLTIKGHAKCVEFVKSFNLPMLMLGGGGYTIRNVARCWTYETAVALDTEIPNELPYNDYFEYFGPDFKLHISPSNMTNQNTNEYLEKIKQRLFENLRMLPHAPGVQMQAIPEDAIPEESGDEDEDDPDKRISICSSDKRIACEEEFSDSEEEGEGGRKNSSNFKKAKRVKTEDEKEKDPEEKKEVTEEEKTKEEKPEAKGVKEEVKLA

Structure (SMILES) | pIC50
O=C(c1ccc(-c2ccc3[nH]ccc3c2)s1)C(F)(F)F | < 5.00
O=C(c1ccc(-c2ccc3c(c2)OCCO3)s1)C(F)(F)F | < 5.00
O=C(c1ccc(-c2ccc3nccnc3c2)s1)C(F)(F)F | 6.04
O=C(O)c1ccc(-c2ccc(C(=O)C(F)(F)F)s2)cc1 | 5.60
O=C(c1ccc(-c2ccccn2)s1)C(F)(F)F | < 6.00
O=C(c1ccc(-c2ccccc2)s1)C(F)(F)F | < 4.70
CC(=O)c1ccc(-c2ccc(C(=O)C(F)(F)F)s2)cc1 | < 5.00
COc1cccc(-c2ccc(C(=O)C(F)(F)F)s2)c1 | < 5.00
O=C(O)c1cccc(-c2ccc(C(=O)C(F)(F)F)s2)c1 | 4.89
O=C(c1cnc(-c2ccccc2)s1)C(F)(F)F | 5.43
O=C(c1cc(-c2ccccc2)cs1)C(F)(F)F | < 5.00
CS(=O)(=O)Cc1noc(-c2ccc(C(=O)C(F)(F)F)s2)n1 | 5.57
COc1ccccc1-c1ccc(C(=O)C(F)(F)F)s1 | < 5.00
COc1ccc(-c2ccc(C(=O)C(F)(F)F)s2)cc1 | < 6.00
N#Cc1ccc(-c2ccc(C(=O)C(F)(F)F)s2)cc1 | 5.57

System: not listed separately
Assay: Inhibition of wild type HDAC4 (653-1084) from Escherichia coli
Details: not given
How it was run: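 Wild-type HDAC4 expressed in bacteria was assayed with an unnatural trifluoroacetyl-lysine substrate to boost its enzymatic efficiency.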

Structure (SMILES) | pIC50
O=C(c1ccc(-c2ccc3[nH]ccc3c2)s1)C(F)(F)F | < 5.00
O=C(c1ccc(-c2nc(CS(=O)(=O)c3cccs3)no2)s1)C(F)(F)F | 7.46
O=C(c1ccc(-c2ccc3c(c2)OCCO3)s1)C(F)(F)F | < 5.00
O=C(c1ccc(-c2ccc3nccnc3c2)s1)C(F)(F)F | 6.80
O=C(O)c1ccc(-c2ccc(C(=O)C(F)(F)F)s2)cc1 | 7.13
CCCS(=O)(=O)Cc1noc(-c2ccc(C(=O)C(F)(F)F)s2)n1 | 7.52
O=C(c1ccc(-c2ccccn2)s1)C(F)(F)F | 6.27
O=C(c1ccc(-c2ccccc2)s1)C(F)(F)F | 5.55
CC(=O)c1ccc(-c2ccc(C(=O)C(F)(F)F)s2)cc1 | 7.14
COc1cccc(-c2ccc(C(=O)C(F)(F)F)s2)c1 | 5.42
O=C(O)c1cccc(-c2ccc(C(=O)C(F)(F)F)s2)c1 | 6.51
O=C(c1cnc(-c2ccccc2)s1)C(F)(F)F | 6.89
O=C(c1cc(-c2ccccc2)cs1)C(F)(F)F | 5.49
CS(=O)(=O)Cc1noc(-c2ccc(C(=O)C(F)(F)F)s2)n1 | 7.62
COc1ccccc1-c1ccc(C(=O)C(F)(F)F)s1 | < 5.00
CN(Cc1ccc2nccnc2c1)C(=O)c1ccc(C(=O)C(F)(F)F)s1 | 7.01
COc1ccc(-c2ccc(C(=O)C(F)(F)F)s2)cc1 | 6.96
O=C(c1ccc(-c2nc(CS(=O)(=O)Cc3ccc(F)cc3)no2)s1)C(F)(F)F | 7.22
N#Cc1ccc(-c2ccc(C(=O)C(F)(F)F)s2)cc1 | 6.80

System: not listed separately
Assay: Inhibition of constitutively active mutant HDAC4 (653-1084) from Escherichia coli
Details: not given
How it was run: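 Bacterially expressed HDAC4 carrying an H-to-Y active-site mutation, giving a constitutively active mutant enzyme, was used in the enzymatic inhibition assay.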

Structure (SMILES) | pIC50
O=C(c1ccc(-c2ccc3[nH]ccc3c2)s1)C(F)(F)F | 5.21
O=C(c1ccc(-c2nc(CS(=O)(=O)c3cccs3)no2)s1)C(F)(F)F | 6.00
O=C(c1ccc(-c2ccc3c(c2)OCCO3)s1)C(F)(F)F | 5.85
O=C(c1ccc(-c2ccc3nccnc3c2)s1)C(F)(F)F | 7.27
O=C(O)c1ccc(-c2ccc(C(=O)C(F)(F)F)s2)cc1 | 7.22
CCCS(=O)(=O)Cc1noc(-c2ccc(C(=O)C(F)(F)F)s2)n1 | 6.28
O=C(c1ccc(-c2ccccn2)s1)C(F)(F)F | < 6.00
O=C(c1ccc(-c2ccccc2)s1)C(F)(F)F | 5.55
CC(=O)c1ccc(-c2ccc(C(=O)C(F)(F)F)s2)cc1 | 7.92
COc1cccc(-c2ccc(C(=O)C(F)(F)F)s2)c1 | < 5.30
O=C(O)c1cccc(-c2ccc(C(=O)C(F)(F)F)s2)c1 | 7.02
O=C(c1cnc(-c2ccccc2)s1)C(F)(F)F | 6.72
O=C(c1cc(-c2ccccc2)cs1)C(F)(F)F | < 5.00
CS(=O)(=O)Cc1noc(-c2ccc(C(=O)C(F)(F)F)s2)n1 | 6.11
COc1ccccc1-c1ccc(C(=O)C(F)(F)F)s1 | 5.46
CN(Cc1ccc2nccnc2c1)C(=O)c1ccc(C(=O)C(F)(F)F)s1 | 7.06
COc1ccc(-c2ccc(C(=O)C(F)(F)F)s2)cc1 | < 6.00
O=C(c1ccc(-c2nc(CS(=O)(=O)Cc3ccc(F)cc3)no2)s1)C(F)(F)F | 6.17
N#Cc1ccc(-c2ccc(C(=O)C(F)(F)F)s2)cc1 | 7.85

Biological target: T2, Protein deacetylase HDAC6 (Homo sapiens, UniProt Q9UBN7)
T2 sequence (Q9UBN7 whole entry): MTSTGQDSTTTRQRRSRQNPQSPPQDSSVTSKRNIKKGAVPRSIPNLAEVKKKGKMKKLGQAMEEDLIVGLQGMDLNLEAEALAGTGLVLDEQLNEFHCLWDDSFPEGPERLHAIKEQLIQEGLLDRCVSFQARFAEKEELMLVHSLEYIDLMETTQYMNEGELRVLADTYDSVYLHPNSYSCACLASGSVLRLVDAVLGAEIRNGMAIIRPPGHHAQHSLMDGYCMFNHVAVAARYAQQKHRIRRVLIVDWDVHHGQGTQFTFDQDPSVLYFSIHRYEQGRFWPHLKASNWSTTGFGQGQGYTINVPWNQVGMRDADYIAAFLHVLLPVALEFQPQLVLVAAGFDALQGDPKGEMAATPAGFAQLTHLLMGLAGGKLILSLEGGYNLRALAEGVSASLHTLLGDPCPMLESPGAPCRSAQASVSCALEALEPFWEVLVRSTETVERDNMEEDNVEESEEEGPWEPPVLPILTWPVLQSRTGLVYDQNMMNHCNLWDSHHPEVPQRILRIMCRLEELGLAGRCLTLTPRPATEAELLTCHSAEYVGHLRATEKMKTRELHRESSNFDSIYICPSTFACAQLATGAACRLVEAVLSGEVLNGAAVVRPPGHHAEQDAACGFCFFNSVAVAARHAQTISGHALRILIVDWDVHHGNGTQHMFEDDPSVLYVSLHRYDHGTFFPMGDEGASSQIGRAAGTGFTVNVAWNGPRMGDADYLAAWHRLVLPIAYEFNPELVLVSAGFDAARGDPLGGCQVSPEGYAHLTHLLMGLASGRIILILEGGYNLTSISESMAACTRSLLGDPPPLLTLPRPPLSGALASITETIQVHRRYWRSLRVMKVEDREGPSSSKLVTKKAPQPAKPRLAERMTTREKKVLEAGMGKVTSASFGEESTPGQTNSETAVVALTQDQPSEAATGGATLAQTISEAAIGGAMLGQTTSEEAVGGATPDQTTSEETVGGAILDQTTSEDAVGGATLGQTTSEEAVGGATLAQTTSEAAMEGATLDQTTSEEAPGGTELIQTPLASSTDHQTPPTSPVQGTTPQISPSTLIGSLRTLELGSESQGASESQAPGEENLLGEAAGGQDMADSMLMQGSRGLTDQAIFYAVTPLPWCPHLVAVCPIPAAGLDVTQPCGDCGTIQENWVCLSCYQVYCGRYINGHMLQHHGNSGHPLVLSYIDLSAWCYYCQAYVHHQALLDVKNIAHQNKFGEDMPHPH
Assay: Inhibition of HDAC6
Details: not given

Structure (SMILES) | pIC50
O=C(c1ccc(-c2ccc3[nH]ccc3c2)s1)C(F)(F)F | < 5.30
O=C(c1ccc(-c2ccc3c(c2)OCCO3)s1)C(F)(F)F | 7.43
O=C(c1ccc(-c2ccc3nccnc3c2)s1)C(F)(F)F | 7.82
O=C(O)c1ccc(-c2ccc(C(=O)C(F)(F)F)s2)cc1 | 7.57
O=C(c1ccc(-c2ccccn2)s1)C(F)(F)F | < 6.00
O=C(c1ccc(-c2ccccc2)s1)C(F)(F)F | 6.77
CC(=O)c1ccc(-c2ccc(C(=O)C(F)(F)F)s2)cc1 | 7.54
COc1cccc(-c2ccc(C(=O)C(F)(F)F)s2)c1 | 5.51
O=C(O)c1cccc(-c2ccc(C(=O)C(F)(F)F)s2)c1 | 7.15
O=C(c1cnc(-c2ccccc2)s1)C(F)(F)F | 6.68
O=C(c1cc(-c2ccccc2)cs1)C(F)(F)F | 5.72
CS(=O)(=O)Cc1noc(-c2ccc(C(=O)C(F)(F)F)s2)n1 | 6.64
COc1ccccc1-c1ccc(C(=O)C(F)(F)F)s1 | 5.20
COc1ccc(-c2ccc(C(=O)C(F)(F)F)s2)cc1 | < 6.00
N#Cc1ccc(-c2ccc(C(=O)C(F)(F)F)s2)cc1 | 7.39

System: not listed separately
Assay: Selectivity ratio of IC50 for Escherichia coli HDAC4 WT (653-1084) to IC50 for HDAC1
Details: not given

Structure (SMILES) | Ratio IC50
O=C(c1cnc(-c2ccccc2)s1)C(F)(F)F | 25
CS(=O)(=O)Cc1noc(-c2ccc(C(=O)C(F)(F)F)s2)n1 | > 100

System: not listed separately
Assay: Metabolic stability in S9 fraction of human HACT116 cells assessed as half life by LC-MS/MS analysis
Format: ADME, subcellular
Details: S9 fraction of HACT116 (HCT116) cells

Structure (SMILES) | half-life [h]
O=C(c1ccc(-c2nc(CS(=O)(=O)c3cccs3)no2)s1)C(F)(F)F | 0.867
O=C(c1ccc(-c2ccc3nccnc3c2)s1)C(F)(F)F | 0.167
CC(=O)c1ccc(-c2ccc(C(=O)C(F)(F)F)s2)cc1 | > 2
O=C(c1cnc(-c2ccccc2)s1)C(F)(F)F | 0.25
CS(=O)(=O)Cc1noc(-c2ccc(C(=O)C(F)(F)F)s2)n1 | > 2
CN(Cc1ccc2nccnc2c1)C(=O)c1ccc(C(=O)C(F)(F)F)s1 | 0.25
O=C(c1ccc(-c2nc(CS(=O)(=O)Cc3ccc(F)cc3)no2)s1)C(F)(F)F | > 2
N#Cc1ccc(-c2ccc(C(=O)C(F)(F)F)s2)cc1 | > 2

System: not listed separately
Assay: Metabolic stability in human HCT116 cells assessed as half life by LC-MS/MS analysis
Format: ADME, cell-based, HCT-116
Details: not given

Structure (SMILES) | half-life [h]
O=C(c1ccc(-c2nc(CS(=O)(=O)c3cccs3)no2)s1)C(F)(F)F | 6
O=C(O)c1cccc(-c2ccc(C(=O)C(F)(F)F)s2)c1 | 11
N#Cc1ccc(-c2ccc(C(=O)C(F)(F)F)s2)cc1 | 8

Biological target: T2, Protein deacetylase HDAC6
Assay: Inhibition of HDAC6 in human HCT116 cells assessed as alpha-tubulin hyperacetylation after 24 hrs
Format: cell-based, HCT-116
Details: not given
How it was run: (§1)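 HCT116 cells were exposed to inhibitor for 72 h in the proliferation assay, or for 24 h for the histone H3 and α-tubulin deacetylation read-outs. Medium was replaced with fresh inhibitor every 12 h throughout. EC50 was taken as the mean of two independent determinations.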

Structure (SMILES) | pEC50
O=C(O)c1cccc(-c2ccc(C(=O)C(F)(F)F)s2)c1 | 6.00
CS(=O)(=O)Cc1noc(-c2ccc(C(=O)C(F)(F)F)s2)n1 | 6.19

Biological target: T1, Histone deacetylase 1
Assay: Inhibition of HDAC1 in human HCT116 cells assessed as inhibition of histone-H3 deacetylation after 24 hrs
Format: cell-based, HCT-116
Details: not given
How it was run: as §1

Structure (SMILES) | pEC50
O=C(O)c1cccc(-c2ccc(C(=O)C(F)(F)F)s2)c1 | < 4.30
CS(=O)(=O)Cc1noc(-c2ccc(C(=O)C(F)(F)F)s2)n1 | 5.05

System: HCT-116
Assay: Antiproliferative activity against human HCT116 cells after 72 hrs
Format: functional, cell-based
Details: HCT-116, 72 h
How it was run: as §1

Structure (SMILES) | pEC50
O=C(O)c1cccc(-c2ccc(C(=O)C(F)(F)F)s2)c1 | < 4.30
CS(=O)(=O)Cc1noc(-c2ccc(C(=O)C(F)(F)F)s2)n1 | 4.89
